Scp1 inh: Scp-1 (human) phosphatase inhibition | Q9GZU7 | Recombinant Scp1, phosphopeptide, malachite green phosphate absorbance | inhibition, % at 20 µM | 0.88% of 340,000 active;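 active = inhibition above about 50% at 20 µM, limit read from the data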
Target sequence (Q9GZU7 76-261 limits assumed): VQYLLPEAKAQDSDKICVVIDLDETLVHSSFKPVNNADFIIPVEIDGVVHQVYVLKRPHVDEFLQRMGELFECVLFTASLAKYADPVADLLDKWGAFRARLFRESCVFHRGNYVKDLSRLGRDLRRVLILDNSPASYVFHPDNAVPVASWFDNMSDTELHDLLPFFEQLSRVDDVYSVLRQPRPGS
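Test system – truncated SCP-1 phosphatase (76-261aa) · Reagent – Phosphorylated 17-residue peptide substrate · Incubation – 45 min room-temperature reaction, 5 min colour, 30 min stabiliser · Detection – colorimetric phosphate reagent with accelerator and stabiliser, absorbance at 630 nm · Measure – % inhibition at 20 µM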
GRK2 aptamer HTS: human GRK2 inhibition via aptamer displacement. inhibition of aptamer binding, % at 10 µM. bead flow cytometry, FAM-aptamer displacement from GRK2. AID 488847. 0.59% of 330,000 active. P25098;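 active = inhibition of aptamer binding above 40%, roughly 3 SD of noise, on plates passing a quality check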;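 also: median bead fluorescence of bound FAM aptamer so fluorescent compounds give negative values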
LMPTP block: LMPTP (human) inhibition | P24666 | recombinant LMPTP-A, OMFP fluorogenic substrate, fluorescence intensity | inhibition, % at 20 µM | 0.22% of 360,000 active;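 active = compounds that cut the enzyme signal by at least half of the control window in the single-dose screen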
Target sequence (P24666 whole entry, looked up): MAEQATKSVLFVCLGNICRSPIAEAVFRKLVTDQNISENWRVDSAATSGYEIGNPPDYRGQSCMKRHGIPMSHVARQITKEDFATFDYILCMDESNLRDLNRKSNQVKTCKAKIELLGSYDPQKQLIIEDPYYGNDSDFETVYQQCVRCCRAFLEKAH
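Test system: LMPTP-A phosphatase enzyme. Amount: LMPTP-A at 0.625 nM final in the reaction. Reagent: OMFP substrate, 400 µM final. Times: 50 min at room temperature. Signal: endpoint fluorescence intensity from OMFP dephosphorylation. Read-out basis: % inhibition. Benchmarks: no-enzyme and uninhibited controls.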
DNMT1 block: DNMT1 (human) enzyme inhibition; P26358; DNMT1 molecular beacon, Hinp1I cleavage, fluorescence; inhibition (reported as % activation of signal), % at 10 µM; 0.83% of 360,000 active; AID 588458; in the data active = inhibition above about 50%
SUMO1 PPI mod: alters human SUMO1 binding to SIM partners; SUMO1 binding to a labelled peptide, TR-FRET, 1 h; inhibition, % at 20 µM; 0.33% of 360,000 active; AID 602429; in the data active = inhibition above about 37%
Target sequence (P63165 whole entry, looked up): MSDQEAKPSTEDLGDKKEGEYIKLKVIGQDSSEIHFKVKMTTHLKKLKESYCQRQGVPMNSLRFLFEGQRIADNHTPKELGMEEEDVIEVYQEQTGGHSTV
STEP inh: STEP (human) phosphatase inhibition; P54829; recombinant STEP, OMFP fluorogenic substrate, fluorescence; inhibition, % at 20 µM; 0.25% of 360,000 active; AID 588621;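 active = inhibition at 20 µM, scaled per plate between control wells, above about 37%, limit read from the data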
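Material: STEP (striatal-enriched tyrosine phosphatase) enzyme, cell-free | Medium: 50 mM Bis-Tris pH 6.0 with 2.5 mM DTT and 0.005% Tween 20 | Read-out: Percent inhibition scaled to no-enzyme and uninhibited-enzyme controls, plate-pattern corrected | Signal: Fluorescence read at 480 nm ex / 540 nm em | Times: 20 min reaction, room temperature, in the dark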
Scp1 confirm: confirmation of human Scp-1 phosphatase inhibitors | recombinant SCP-1 catalytic domain, phosphate release, malachite green absorbance | AID 540281 | inhibition, % at 20 µM | shares compounds with Scp1 inh | 61% of 2,500 active
Scp-1 MG ctr: interferes with malachite green readout, flagging false Scp-1 hits; AID 540313; 2,500 tested, under 10 active; apparent inhibition (interference), % at 20 µM; shares compounds with Scp1 inh; Colorimetric interference counterscreen, malachite green absorbance 630 nm;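 also: compounds added after enzyme reaction finished so only phosphate colour detection is probed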
Scp-1 Tm shift: binds human Scp-1, shifting its melting temperature; 25% of 1,500 active; shares compounds with Scp1 inh; AID 540329; Recombinant SCP1, Sypro Orange thermal shift Tm; thermal shift relative to vanadate control, % at 40 µM;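 active = substances whose mean melting-temperature shift, as a percentage of the reference inhibitor's shift, reaches about 5.3%, limit read from the data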
DNMT1 interf DR: beacon fluorescence artifact, dose response counter-screen; shares compounds with DNMT1 block; molecular beacon fluorescence, spectral interference counter-screen; IC50, µM; 200 tested, under 10 active; AID 602382; call rule not given here
DNMT1 confirm: DNMT1 inhibition confirmation, single concentration; 8% of 2,300 active; inhibition, % at 10 µM; DNMT1 molecular beacon HinP1I cleavage, fluorescence; shares compounds with DNMT1 block; AID 602385;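 active = average inhibition of at least 30% in the single-concentration confirmation test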
Beacon interf: counter-screen for DNMT1 inhibitors: spectral interference; DNMT1 molecular beacon spectral interference counterscreen, fluorescence 485/520; AID 602387; activation (fluorescence interference), % at 10 µM; 1% of 2,300 active; shares compounds with DNMT1 block;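 active = activation of at least 30% at 10 µM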;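 also: DNMT1 catalytic domain with a HinP1I cleavage step and a FAM/dabcyl DNA beacon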
Large screens that a line does not name were inactive (follow-up assays come after a bar, where shown); ! = not active in a repeat. A selection: hits, their analogues and other compounds. The true share with any hit is near 2.2%.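 The calls were made as follows, unless noted: active = inhibition of at least 30% at 20 µM; inactive = the rest.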

COC[C@H]1OC(=O)c2coc3c2[C@@]1(C)C1=C(C3=O)[C@@H]2CCC(=O)[C@@]2(C)C[C@H]1OC(C)=O	none (no result: GRK2 aptamer HTS)
O=S(=O)(c1cc(Cl)cc(Cl)c1)N1Cc2cc(-c3cccc(F)c3)ccc2-n2nncc2C1	none (no result: Scp1 inh, GRK2 aptamer HTS)
CCOC(=O)c1c(-n2c(C)cc(/C=C3\C(=O)NC(=O)N(C)C3=O)c2C)sc2c1CCCC2	none
COc1ccc(Cc2c(O)[nH]c(=S)[nH]c2=O)cc1	Scp1 inh 53.1 | Scp1 confirm inactive | Scp-1 MG ctr inactive
Cc1ccc(/C=C2/C(=O)NC(=O)N(Cc3ccc(F)cc3)C2=O)o1	none (no result: Scp1 inh, LMPTP block, DNMT1 block, SUMO1 PPI mod, STEP inh)
CC(C)N1C(=O)CC2(CC[N+](C)(CCOC(=O)C(O)(c3ccccc3)c3ccccc3)CC2)C1=O (configuration not stated)	Scp1 inh 69.9 | Scp1 confirm 101.5 | Scp-1 MG ctr inactive | Scp-1 Tm shift inactive
Cc1cc(/C=C2\C(=O)NC(=O)N(c3ccc(Cl)cc3)C2=O)c(C)n1-c1sc2c(c1C#N)CCCC2	DNMT1 block 78.8, SUMO1 PPI mod 48.8 | DNMT1 interf DR inactive | DNMT1 confirm 32.2 | Beacon interf inactive
O=c1[nH]c2ccccc2n1C1CCN(C(CCc2ccccc2)c2nnnn2C2CCCCC2)CC1 (configuration not stated)	none (no result: Scp1 inh, GRK2 aptamer HTS)
Cc1ccc(C(O)(C(=O)OC(C)C)C(O)c2ccc(F)cc2)cc1 (configuration not stated)	none (no result: Scp1 inh, GRK2 aptamer HTS, DNMT1 block, STEP inh)
COC(=O)C1=C(c2cccc(OCc3ccccc3)c2)C[C@@H]2CC[C@H]1N2C(=O)NCc1ccc([N+](=O)[O-])cc1	none
O=C(NN=Cc1ccc(N(CCCl)CCCl)cc1)c1cccc([N+](=O)[O-])c1	Scp1 inh 93.3 (no result: GRK2 aptamer HTS) | Scp1 confirm 71.7 | Scp-1 MG ctr inactive | Scp-1 Tm shift inactive
COc1ccc(C(=O)O/N=C(/C(N)=O)P(=O)(OC(C)C)OC(C)C)cc1	none
COc1ccc(N2C(=O)/C(=C/c3ccc(C)o3)C(=O)NC2=S)cc1	DNMT1 block 87.0 (no result: GRK2 aptamer HTS) | DNMT1 confirm inactive | Beacon interf inactive
CC(C)(C)C(=O)N1Cc2cc(-c3ccccc3)ccc2-n2nncc2C1	none (no result: Scp1 inh, GRK2 aptamer HTS)
CCOc1cc(C=C2C(=O)NC(=O)NC2=O)ccc1OCC(=O)N1CCOCC1	none
CC(N)Cc1c[nH]c2ccc(O)cc12 (configuration not stated)	DNMT1 block 75.5 (no result: GRK2 aptamer HTS) | DNMT1 confirm inactive | Beacon interf inactive
Cc1c(P(=S)(c2ccccc2)c2ccccc2)[n+]2ccccc2n1C	Scp1 inh 67.8 (no result: GRK2 aptamer HTS) | Scp1 confirm inactive | Scp-1 MG ctr inactive
Cn1cccc1/C=C1\C(=O)NC(=O)N(Cc2ccco2)C1=O	Scp1 inh 79.8, DNMT1 block 104.0, STEP inh 56.2 (no result: GRK2 aptamer HTS) | Scp1 confirm 45.0 | Scp-1 MG ctr inactive | Scp-1 Tm shift 8.1 | DNMT1 confirm inactive | Beacon interf inactive
CNC(=O)OCc1n(C)cc[n+]1C	Scp1 inh 55.0 | Scp1 confirm inactive | Scp-1 MG ctr inactive
C[N+]1(C)CCc2cc3c(cc2[C@H]1[C@@H]1OC(=O)c2c1ccc1c2OCO1)OCO3	Scp1 inh 98.5! | Scp1 confirm 82.4 | Scp-1 MG ctr inactive | Scp-1 Tm shift inactive
O=C1NC(=S)NC(=O)C1=Cc1ccc(OCC(=O)N2CCCC2)cc1	Scp1 inh 51.2 | Scp1 confirm 51.3 | Scp-1 MG ctr inactive | Scp-1 Tm shift inactive
CC/C(CC(c1ccccc1)c1c(O)c2ccccc2oc1=O)=N\NC(N)=S (configuration not stated)	Scp1 inh 56.0 | Scp1 confirm 45.6 | Scp-1 MG ctr inactive | Scp-1 Tm shift inactive
Cc1ccc(/C=C2\C(=O)NC(=S)N(c3cccc(F)c3)C2=O)o1	DNMT1 block 72.1 | DNMT1 confirm inactive | Beacon interf inactive
CN1CCN(c2ccc(/C=C3\C(=O)NC(=S)N(c4cccc(Br)c4)C3=O)o2)CC1	none
CC[N+](C)(CC)CCCOC(=O)C(O)(c1ccccc1)C1CCCCC1 (configuration not stated)	Scp1 inh 101.6 | Scp1 confirm 78.6 | Scp-1 MG ctr inactive | Scp-1 Tm shift inactive
CN(C)c1ccc(/C=C2\C(=O)NC(=O)N(Cc3ccc(F)cc3)C2=O)cc1	none
CN1CC(C(=O)c2cccc(C(F)(F)F)c2)C(c2ccc(Cl)cc2)C1 (configuration not stated)	none
Cc1ccc(S(=O)(=O)Cc2ccc(C(=O)N3CCC4(CC3)OCCO4)o2)cc1	Scp1 inh 57.5, DNMT1 block 58.4 | Scp1 confirm 51.9 | Scp-1 MG ctr inactive | Scp-1 Tm shift inactive | DNMT1 confirm inactive | Beacon interf inactive
CCCCOc1ccc(C(C)=O)cc1Cc1c(O)[nH]c(=S)[nH]c1=O	none
CNC(=O)OCCc1nccn1C	none
Cc1cc(/C=C2\C(=O)NC(=O)N(Cc3ccccc3)C2=O)c(C)n1-c1ccc(Cl)c(C(=O)O)c1	Scp1 inh 72.2, GRK2 aptamer HTS 100.0, DNMT1 block 103.2, STEP inh 83.7 | Scp1 confirm 60.4 | Scp-1 MG ctr inactive | Scp-1 Tm shift 8.7 | DNMT1 interf DR inactive | DNMT1 confirm 72.5 | Beacon interf inactive
O=C1NC(=O)N(Cc2ccc(F)cc2)C(=O)/C1=C\c1ccoc1	Scp1 inh 64.4, DNMT1 block 88.1 | DNMT1 confirm inactive | Beacon interf inactive
CCC(C)(O)C(=O)OC1C(=O)OC2CC3C(C)=CC(O)C(O)C3(C)C3C4(O)OCC23C1C(C)C4O (configuration not stated)	none (no result: Scp1 inh, GRK2 aptamer HTS)
COC(=O)C1=C(c2ccc(OCc3ccccc3)cc2)C[C@@H]2CC[C@H]1N2C(=O)NCc1ccc([N+](=O)[O-])cc1	Scp1 inh 68.4 | Scp1 confirm inactive | Scp-1 MG ctr inactive
Cn1cc[n+](C)c1P(=S)(c1ccccc1)c1ccccc1	none
